Screening data: PubChem BioAssay, several laboratories
beta cell repl – inducers of beta-cell replication in MIN6 cells; MIN6 cells proliferation, ATPlite luminescence, 48 h; cells starved in 0.2% serum; 100% = growth in 10% serum; proliferation, % at 10 µM; 0.29% of 330,000 active; AID 2380;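 active = compounds whose signal lies at least 3.5 SD above the mean of all wells on their plate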
Ins promoter up – MIN6 insulin promoter up-regulation; AID 1625; 0.3% of 190,000 active; MIN6 insulin promoter-GFP reporter, high-content imaging; stronger effect = higher value; z-score at 5 µM;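 active = z-score above 3 at 5 µM with at least 500 cells counted in the well; inconclusive = wells under 500 cells, flagged as cytotoxic or low count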
Calb FLC – affects C. albicans growth with fluconazole; C. albicans CaCi-2 + fluconazole, Alamar Blue growth, 48 h; growth inhibition, % (no concentration beside the values); 0.57% of 300,000 active; AID 1979;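 active = growth inhibition above about 58% in most replicates, limit read from the data, passing the limit was not always enough; inconclusive = exactly half the replicates above a set limit; inactive = most replicates below a set limit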;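 also: all wells also contain fluconazole at 8 µg/ml as a sub-toxic cotreatment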
SR-BI DiI-HDL act – enhances SR-BI lipid uptake from DiI-HDL; 0.096% of 320,000 active; CHO ldlA[mSR-BI] cells, DiI-HDL uptake fluorescence, 3 h; 100 = double the neutral-control signal; activation, % at 12.5 µM;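 active = mean replicate activation of at least 60% and every replicate at or above 60%; inconclusive = mean or all-replicate condition met, but not both; inactive = mean below 60% and not all replicates reaching 60%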
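Material: SR-BI-overexpressing, LDLR-lacking CHO cells | Dosing: Single compound concentration, delivered by pin transfer | Probe or stimulus: Labelled HDL, 10 µg/mL | Signal: Bottom-read cell fluorescence after medium removal, ex 550/em 595 nm | Schedule: 3 h, 37 °C | Evaluation: HDL uptake via cellular fluorescence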
SR-BI DiI inh – inhibitors of mouse SR-BI mediated HDL lipid uptake. ldlA[mSR-BI] CHO cells, DiI-HDL uptake fluorescence, 3 h. inhibition, % at 12.5 µM. 0.96% of 320,000 active;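 active = mean replicate inhibition of at least 70% and a set share of replicates each scoring 70 or more; inconclusive = meets just one of the two criteria; inactive = fails both criteria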
m5-HT2A agonist – activates the mouse 5-HT2A serotonin receptor; P35363; activation, % at 7.6 µM; 0.66% of 360,000 active; CHO-K1 mHTR2A beta-arrestin complementation, luminescence; percent of 30 µM serotonin response;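 active = activation above a run cutoff, the mean activation of all tested compounds plus 3 SD, cut at about 14% in these data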
Target sequence (P35363 whole entry, looked up): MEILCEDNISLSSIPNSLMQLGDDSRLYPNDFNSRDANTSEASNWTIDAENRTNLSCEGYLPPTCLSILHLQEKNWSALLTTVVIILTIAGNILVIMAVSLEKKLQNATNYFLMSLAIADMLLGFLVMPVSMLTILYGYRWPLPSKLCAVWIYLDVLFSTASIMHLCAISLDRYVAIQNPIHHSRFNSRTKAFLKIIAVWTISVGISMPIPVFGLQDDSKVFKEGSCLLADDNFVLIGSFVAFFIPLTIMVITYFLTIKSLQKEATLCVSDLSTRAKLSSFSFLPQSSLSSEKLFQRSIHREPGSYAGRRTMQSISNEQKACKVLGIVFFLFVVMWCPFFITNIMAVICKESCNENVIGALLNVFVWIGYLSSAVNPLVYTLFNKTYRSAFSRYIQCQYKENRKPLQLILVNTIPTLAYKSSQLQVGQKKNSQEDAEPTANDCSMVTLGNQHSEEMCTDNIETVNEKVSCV
Each line names hits and unclear results; the compound was inactive in the other large screens. An excerpt weighted towards active compounds, which were near 2.4% of everything screened.

COc1c(F)c(F)c(C(=O)Nc2ccc(NC(=O)c3ccco3)cc2)c(F)c1F	SR-BI DiI inh 74
CCc1cc(C(=O)N2CCCC(CO)(Cc3ccc(F)cc3)C2)n(C)n1 (configuration not stated)	none (no result: Ins promoter up)
Cc1cc(C)nc(NS(=O)(=O)c2ccc(NC(=O)COc3ccccc3)cc2)n1	Calb FLC 79
Cc1cc(Sc2nc(N)ncc2[N+](=O)[O-])ncn1	Calb FLC 105
CCCN1C(=O)CC(c2ccc(OC)c(OC)c2)C1=O (configuration not stated)	none (no result: beta cell repl, Ins promoter up, Calb FLC, SR-BI DiI-HDL act, SR-BI DiI inh)
O=C(N/N=C/c1ccccn1)c1ccc(NC(=O)c2cccc([N+](=O)[O-])c2)cc1	SR-BI DiI inh 82
CCC(C)(C(=O)NC1CCCC1)N(Cc1cccs1)C(=O)Cc1cccs1 (configuration not stated)	none
CCC1CN(C(=O)N2CCC(C(=O)NCCc3ccc(OC)cc3OC)CC2)c2ccccc2O1 (configuration not stated)	SR-BI DiI inh 78 (no result: Ins promoter up)
COc1ccc(NC(=S)N2CCN(Cc3ccccc3)CC2)cc1	none
COc1cc([N+](=O)[O-])cc(/C=N/NC(=O)c2ccc(NC(=O)c3ccc(C)cc3)cc2)c1O	Calb FLC 102
CCCOC(=O)N[C@@H]1C(=O)N2C(C(=O)OCCC)=C(C)CS[C@H]12	none (no result: Ins promoter up, SR-BI DiI-HDL act, SR-BI DiI inh)
C#CCOCCOCCOCCNc1nc(N2CCOCC2)nc(N2CCN(C(=O)Cn3cc(CCCCN)nn3)CC2)n1	none (no result: beta cell repl, Ins promoter up, Calb FLC)
COc1ccc(CCNC(=S)N2CCC(C(=O)c3ccc(F)cc3)CC2)cc1OC	SR-BI DiI inh 80
O=S(=O)(O)c1cc(O)c2c(O)c(N=Nc3cc(Cl)ccc3O)c(S(=O)(=O)O)cc2c1	Calb FLC 85 (no result: Ins promoter up)
O=C1C=C(c2cc(C(F)(F)F)cc(C(F)(F)F)c2)C[C@@H](c2ccc(Cl)cc2)C1	SR-BI DiI inh 74 (no result: Ins promoter up, Calb FLC)
Cc1cccc(C)c1-n1nnnc1C(c1cc2ccccc2o1)N1CCN(C/C=C/c2ccccc2)CC1 (configuration not stated)	none (no result: beta cell repl, Ins promoter up, Calb FLC, SR-BI DiI-HDL act, SR-BI DiI inh)
COCOCCn1cc(CN2CCS(=O)(=O)N(Cc3ccc(-c4ccccc4)cc3)C(C(C)C)C2=O)nn1 (configuration not stated)	none (no result: beta cell repl, Ins promoter up, Calb FLC, SR-BI DiI-HDL act, SR-BI DiI inh)
O=c1oc2ccc3ccccc3c2cc1-c1nnc(-c2ccccc2)o1	none (no result: Ins promoter up)
O=C(N/N=C/c1cc([N+](=O)[O-])ccc1N1CCNCC1)c1ccc([N+](=O)[O-])cc1	none (no result: Ins promoter up)
COc1ccc(-c2cn3c(C)c(C(=O)Nc4cccc(NC(C)=O)c4)sc3n2)cc1	none (no result: Ins promoter up)
COc1ccc(-c2cc(C)no2)cc1S(=O)(=O)Nc1ccccc1	none (no result: Ins promoter up)
Nc1nnc(-c2cc3c(ccc4ccccc43)oc2=O)s1	Ins promoter up 8.8 (no result: beta cell repl, Calb FLC, SR-BI DiI-HDL act, SR-BI DiI inh, m5-HT2A agonist)
C#CCOC(=O)CCCC(=O)NCCCCCCCC	Calb FLC 109
O=C(Nc1cccnc1Cl)c1cccs1	none (no result: Ins promoter up)
CCCCN=c1scc(-c2ccc3c(c2)NC(=O)CO3)n1N=C1CCCC1	none
O=C(Nc1ccc([N+](=O)[O-])cc1)Nc1nc(-c2ccc(Cl)s2)cs1	SR-BI DiI inh 84.0 (no result: beta cell repl)
CCN(CC)CCN1C(=O)c2oc3ccccc3c(=O)c2C1c1ccccc1 (configuration not stated)	Ins promoter up 3.7
O=C1NC(=Nc2ccccc2)c2c1cccc2[N+](=O)[O-]	beta cell repl 0.0
COc1ccc(-c2csc(NC(=S)NC(=O)/C=C/c3ccco3)n2)cc1Br	none
COc1ccc(-c2[nH]c(-c3ccc(C)cc3)nc2SCC(=O)NC2CCCC2)cc1	SR-BI DiI inh 80
COc1ccc(C2=Cc3ccccc3C(CC(=O)C3CC3)N2c2ccc(-c3cc(OC)c(OC)c(OC)c3)cc2)cc1 (configuration not stated)	none (no result: beta cell repl, Ins promoter up, Calb FLC, SR-BI DiI-HDL act, SR-BI DiI inh)
COc1ccc(NC(=S)Nc2cccc(C(C)=O)c2)cc1OC	SR-BI DiI inh 73 (no result: Ins promoter up)
Oc1ccccc1/C=N/NC(=S)NC1CC2CCC1C2 (configuration not stated)	SR-BI DiI inh 76
C[C@@H](NC(=O)c1nc[nH]c1C(=O)N(C)Cc1ccccc1)c1ccccc1	none (no result: Ins promoter up, Calb FLC)
O=C1OC(c2ccccc2)(c2ccc3cc(O)ccc3c2)c2ccccc21 (configuration not stated)	none (no result: beta cell repl, Ins promoter up, Calb FLC)
COc1ncc(-c2ccc(N3C(c4ccsc4)=Cc4ccccc4C3CC(C)=O)cc2)cn1 (configuration not stated)	none (no result: beta cell repl, Ins promoter up, Calb FLC, SR-BI DiI-HDL act, SR-BI DiI inh)
O=C(NC1C=CS(=O)(=O)C1)c1sc2ccccc2c1Cl (configuration not stated)	Ins promoter up 3.9
Cc1ccc(-c2nc(NC(=O)c3nn(C)cc3[N+](=O)[O-])sc2C)cc1C	SR-BI DiI inh 74
O=C(/C=C/c1ccco1)Oc1cc(Br)cc(/C=N/NC(=O)c2ccccc2O)c1	Calb FLC 90, SR-BI DiI inh 134 (no result: beta cell repl)
COc1cc2cc(C(=O)Nc3ccc4c(c3)OCCO4)[nH]c2cc1OC	SR-BI DiI inh inconclusive (no result: Ins promoter up)
Cc1ccc(NC(=O)N2CCOCC2)cc1NC(=O)N1CCOCC1	none (no result: beta cell repl, Ins promoter up, Calb FLC, SR-BI DiI-HDL act, SR-BI DiI inh)
c1ccc(CC2CCN(C3=Nc4cccc5cccc3c45)CC2)cc1	Calb FLC 86 (no result: Ins promoter up)
CC(=O)Nc1cc(-c2ccc(C(=O)N3CCOCC3)cc2)cn2c(-c3ccc(S(C)(=O)=O)cc3)cnc12	none (no result: beta cell repl, Ins promoter up, Calb FLC, SR-BI DiI-HDL act, SR-BI DiI inh)
COc1ccc(NC(=O)C(=O)c2cn(CC(=O)N3CCCC3)c3ccccc23)c(OC)c1	SR-BI DiI inh 72 (no result: Ins promoter up)
COc1ccc(Nc2nc(-c3ccccc3)nc3ccccc23)c(OC)c1	Calb FLC inconclusive, SR-BI DiI inh 76
Cc1cc(C(=O)Nc2sc3c(c2C#N)CCC(C)C3)cs1 (configuration not stated)	SR-BI DiI inh 75
CCN(c1ccc(NC(=O)COC(=O)C(C)N=C2NS(=O)(=O)c3ccccc32)cc1)C(C)C (configuration not stated)	none (no result: Ins promoter up, Calb FLC)
CCC1CN(C(=O)N2CCC(C(=O)NCCc3ccccc3OC)CC2)c2ccccc2O1 (configuration not stated)	SR-BI DiI inh inconclusive (no result: Ins promoter up)
COc1ccc(-c2[nH]c(-c3ccc4c(c3)OCO4)nc2-c2ccccc2)cc1	none
CCOC(=O)N1CCC(NC(=O)c2cc(S(=O)(=O)N3CCCC3)cn2C)CC1	none
COc1cc(C(=O)COC(=O)c2cc([N+](=O)[O-])ccc2N2CCOCC2)ccc1OC(F)F	SR-BI DiI inh 85 (no result: Ins promoter up, Calb FLC)
Nc1cc(OC(=O)c2ccc(F)cc2)nn1S(=O)(=O)c1ccccc1	none (no result: Ins promoter up)
CCCCCCC(=O)NNC(=O)c1c(O)c2ccccc2n(CC)c1=O	none
COC(=O)c1ccc(NC(=O)c2cccc(NC(=O)c3ccco3)c2)cc1	SR-BI DiI-HDL act 749 (no result: Ins promoter up)
Cc1ccc(OCC(=O)N/N=C\c2c(C)[nH]n(-c3ccccc3)c2=O)c([N+](=O)[O-])c1	Calb FLC 106
CN1CCCN(C(=O)c2c(F)cccc2Cl)CC1	none (no result: Ins promoter up)
CCCCCCCSc1nc(N)cc(=O)[nH]1	Calb FLC 103.3
O=C(CNc1ccccc1)N/N=C/c1cc([N+](=O)[O-])ccc1N1CCCC1	SR-BI DiI inh 73
Cc1cc(C(=O)OCC(=O)Nc2ccc(S(N)(=O)=O)cc2)c2ccccc2n1	Calb FLC 127
CCC(=O)N1CCN(c2ccnc3cc(Cl)ccc23)CC1	none
Cc1cc(C)c(C(=O)COC(=O)c2cc([N+](=O)[O-])ccc2N2CCOCC2)cc1C	SR-BI DiI inh 79 (no result: Ins promoter up)
COc1cc(NC(=O)c2ccc(Cl)cc2Cl)ccc1NC(=O)c1cccs1	SR-BI DiI inh 73
